Activity calls are given as the source filed them. The calls are words filed in the database; no cut-off is given here.
Experiments:
[1] = Activation of AMPK assessed as phosphorylation of T172 at 10 uM by Western blotting relative to control
Method in brief: (§1)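 L6 cells, serum-starved 6 h, treated with 10 μM for set times (10 min to 6 h). RIPA lysates (40 μg) run on SDS-PAGE and blotted to nitrocellulose. Blocked in TBS-Tween with 5% milk. Probed overnight at 4 °C with anti-ACC (pS79) or anti-AMPK (pT172) and the total-protein antibodies. HRP secondary antibody, ECL detection.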

[2] = Activation of ACC phosphorylation at S79 at 10 uM by Western blotting relative to control; method in brief: as §1
[3] = Induction of AMPK phosphorylation in […] cells […]; format: cell-based; details: L6, 10 min
Mus musculus [4] = test: Induction of AMPK phosphorylation in diet induced obese mouse liver at 10 mg/kg, sc qd by immunoblotting; format: functional, organism-based; set-up: dose 10 mg/kg
Method in brief: (§2)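 DIO mice were dosed 10 mg/kg/day sc in PEG400 or vehicle for 1 month, n = 7 per group, then fasted 24 h. Liver and muscle lysates were immunoblotted for phospho-AMPK/ACC and the total proteins.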

C2C12 [5] = test: Increase in AMPK-mediated glucose uptake in mouse C2C12 cells by confocal laser scanning microscopy; format: cell-based
Method in brief: (§3)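 C2C12 myocytes were differentiated in 2% horse serum, held in low-glucose serum-free medium for 4 h, then treated for 1 h in glucose-free DMEM at 10 μM. In the CLSM chamber at 37 °C, 5 μM Cy3-Glc-R was injected and images taken every 7 s to follow fluorescence uptake.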

3T3-L1 [6] = test: Induction of ACC phosphorylation in mouse 3T3L1 cells after 1 hr
C2L12 [7] = test: Induction of ACC phosphorylation in mouse […] cells after 1 hr
L6 (Rattus norvegicus) = test: Increase in AMPK-mediated glucose uptake in rat L6 cells by confocal laser scanning microscopy in presence of compound C
[8] = target: T1, Serine/threonine-protein kinase STK11 (Homo sapiens) (UniProt Q15831); test: Activation of LKB1 expressed in human HeLa cells assessed as increase in AMPK phosphorylation; format: cell-based
T1 sequence (whole entry): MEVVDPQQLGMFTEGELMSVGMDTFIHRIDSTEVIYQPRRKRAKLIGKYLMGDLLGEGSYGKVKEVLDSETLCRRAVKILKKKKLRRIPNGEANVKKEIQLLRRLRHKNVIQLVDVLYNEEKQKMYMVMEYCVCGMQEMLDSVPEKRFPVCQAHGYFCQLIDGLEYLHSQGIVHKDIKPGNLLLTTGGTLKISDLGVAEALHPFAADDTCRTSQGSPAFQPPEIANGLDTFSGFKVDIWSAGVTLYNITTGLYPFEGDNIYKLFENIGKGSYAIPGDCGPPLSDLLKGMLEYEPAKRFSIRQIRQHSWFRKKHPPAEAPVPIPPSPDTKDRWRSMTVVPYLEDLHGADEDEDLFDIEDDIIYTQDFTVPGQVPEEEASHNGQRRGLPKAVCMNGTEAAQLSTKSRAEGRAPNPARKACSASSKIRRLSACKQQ
Method in brief: (§4)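 HeLa cells lack endogenous LKB1. They were transfected for 24 h with HA-tagged LKB1 in pcDNA3.1 or mock-transfected. After 6 h serum starvation, cells were exposed to 10 μM for set times. Lysates were immunoblotted for AMPK (pT172), total AMPK and HA.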

3T3-L1 [9] = test: Induction of AMPK phosphorylation in mouse 3T3L1 cells after 1 hr
Mus musculus [10] = test: Antiobesity activity in diet induced obese mouse assessed as change in food intake at 10 mg/kg, sc qd; format: functional, organism-based; set-up: dose 10 mg/kg
Method in brief: (§5)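 DIO C57BL/6J males (high-fat diet, 60% of calories from fat, for 8 weeks) were given 10 mg/kg/day sc in PEG400 or vehicle for 30 days, n = 7 per group. Body weight and food intake were recorded every 3 days.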

Mus musculus [11] = test: Induction of AMPK phosphorylation in diet induced obese mouse muscle at 10 mg/kg, sc qd by immunoblotting; format: functional, organism-based; set-up: dose 10 mg/kg; method in brief: as §2
Mus musculus [12] = test: Antidiabetic activity in diet induced obese mouse assessed as reduction in insulin level at 10 mg/kg, sc qd; format: functional, organism-based; set-up: dose 10 mg/kg
Method in brief: (§6)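 DIO mice were male C57BL/6J fed a 60%-fat diet from 4 weeks of age for 8 weeks. Dosed 10 mg/kg/day sc in PEG400 or vehicle for 1 month, n = 7 per group. Serum insulin was measured by mouse insulin ELISA and blood glucose by glucometer. Mean ± SD; Student's t test/ANOVA.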

C2C12 [13] = test: Increase in AMPK-mediated glucose uptake in mouse C2C12 cells assessed as increase in fluorescent intensity by confocal laser scanning microscopy; format: cell-based; method in brief: as §3
Mus musculus [14] = test: Antiobesity activity in diet induced obese mouse assessed as change in body weight at 10 mg/kg, sc qd; format: functional, organism-based; set-up: dose 10 mg/kg; method in brief: as §5
L6 = test: Induction of ACC phosphorylation in […] cells after 10 mins; format: cell-based
Method in brief: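 L6, C2C12 or 3T3-L1 cells, serum-starved 6 h, were treated for 1 h with graded concentrations (0–20 μM); L6 cells were also given a 10 μM time course. Lysates were immunoblotted for AMPK pT172, ACC pS79 and the total proteins, with ECL detection.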

[15] = target: AMP-activated protein kinase, AMPK (Homo sapiens) (UniProt P54646+O43741+P54619+Q9UGJ0+Q9Y478+Q13131+Q9UGI9); test: Induction of AMPK phosphorylation in human HeLa cells; format: cell-based; method in brief: as §4
C2L12 [16] = test: Induction of AMPK phosphorylation in mouse […] cells after 1 hr
Mus musculus [17] = test: Antidiabetic activity in diet induced obese mouse assessed as reduction in glucose level at 10 mg/kg, sc qd; format: functional, organism-based; set-up: dose 10 mg/kg; method in brief: as §6

Structure (SMILES)	Activity [1] [%]	Activity [2] [%]	further results
COc1ccc2c(c1O)OC(C)(C)c1c-2ccc2c1C(=O)N(C)C2=O	205	145	–
COc1ccc2c(c1)OC(C)(C)c1c-2ccc2c1C(=O)N(c1ccc(C(=O)c3ccccc3)cc1)C2=O	159	154	–
COc1ccc2c(c1O)OC(C)(C)c1c-2ccc2c1C(=O)N(Cc1ccccc1)C2=O	165	194	–
CC1(C)Oc2cc(F)ccc2-c2ccc3c(c21)C(=O)N(c1ccc(C(=O)c2ccccc2)cc1)C3=O	186	156	–
COc1ccc2c(c1O)OC(C)(C)c1c-2ccc2c1C(=O)NC2=O	158	123	–
CC1(C)Oc2ccccc2-c2ccc3c(c21)C(=O)N(c1ccc(C(=O)c2ccccc2)cc1)C3=O	203	92	–

The next lines start with results.

Activity [1] [%]	Activity [2] [%]	Structure (SMILES)	further results
249	154	COc1ccc2c(c1O)OC(C)(C)c1c-2ccc2c1C(=O)N(c1ccc3c(c1)-c1ccccc1C3=O)C2=O	–
160	114	COc1ccc2c(c1O)OC(C)(C)c1c-2ccc2c1C(=O)N(c1ccc(-c3ccccc3)cc1)C2=O	–
175	201	COc1ccc2c(c1O)OC(C)(C)c1c-2ccc2c1C(=O)N(c1cccc(-c3ccccc3)c1)C2=O	–
264	384	COc1ccc2c(c1O)OC(C)(C)c1c-2ccc2c1C(=O)N(c1ccc(C(C)=O)cc1)C2=O	–
322	295	COc1ccc2c(c1O)OC(C)(C)c1c-2ccc2c1C(=O)N(c1ccc(C(=O)c3ccccc3)cc1)C2=O [AMPKINONE]	EC50 [3]: 4.3 µM; Activity (Mus musculus [4]): Active; fold change (FC) (C2C12 [5]): 3.2; Activity (3T3-L1 [6]): Dose-dependent effect; Activity (C2L12 [7]): Dose-dependent effect; Activity (L6 (Rattus norvegicus)): inactive; Activity [8]: Active; Activity (3T3-L1 [9]): Dose-dependent effect; Activity (Mus musculus [10]): inactive; Activity (Mus musculus [11]): Active; Activity (Mus musculus [12]): Active; Activity (C2C12 [13]): Active; Activity (Mus musculus [14]): inactive; Activity (L6): Active; Activity [15]: Active; Activity (C2L12 [16]): Dose-dependent effect; Activity (Mus musculus [17]): Active
169	129	COc1ccc2c(c1O)OC(C)(C)c1c-2ccc2c1C(=O)N(c1ccc(Cc3ccccc3)cc1)C2=O	–
113	51	COc1ccc2c(c1O)OC1(CCCC1)c1c-2ccc2c1C(=O)N(c1ccc(C(=O)c3ccccc3)cc1)C2=O	–
92	91	COc1ccc2c(c1O)OC(C)(C)c1c-2ccc2c1C(=O)N(c1ccc(-c3nc4ccccc4o3)cc1)C2=O	–
273	254	COc1ccc2c(c1O)OC(C)(C)c1c-2ccc2c1C(=O)N(c1ccccc1)C2=O	–
